Screening data: PubChem, several laboratories
SENP1 FRET inh: inhibitors of human SENP1 SUMO protease catalytic domain; Q9P0U3; recombinant SENP1 catalytic domain, CyPet-SUMO1-YPet FRET cleavage; inhibition, % at 10 µM; 360,000 tested, 0.21% active; AID 624204;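 active means inhibition at least 30% at 10 µM, raw YFP signal under a set limit, fluorescence ratio 0.5 to 1.5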
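Material: hSENP1 catalytic domain, recombinant; medium: Tris pH 8 with BME, BSA, NP40 and catalase; compound: single concentration of 10 µM compound, 0.5% DMSO final; technique: FRET read of cyan and yellow fluorescence; timing: 50 min enzyme reaction, room temperature, light-protected; reagent: SFCypet-SUMO1-SFYpet substrate at 25 nM; control set: no-enzyme low, enzyme-DMSO high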
SENP7 block: SENP7 protease inhibition. recombinant SENP7, Z-RLRGG-aminoluciferin luminescence, 40 min. inhibition, % at 5 µM. 330,000 tested, 1.5% active. AID 434973;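 active means inhibition above about 50% at the single test dose, limit read from the data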
SENP6 block: SENP6 protease inhibition. AID 2599. inhibition, % at 10 µM. Recombinant SENP6 catalytic domain, aminoluciferin luminescence. 330,000 tested, 1.8% active;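 active means inhibition above about 50% at the single tested dose, limit read from the data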
SENP8 block-1: SENP8 (human) protease inhibition | AID 602440 | inhibition, % at 20 µM | Q96LD8 | 360,000 tested, 0.64% active | recombinant SENP8, Nedd8 substrate fluorescence; in the data active means inhibition mostly above about 40%, no sharp cut-off; inactive means mostly below about 27%
Target sequence (Q96LD8 whole entry, looked up): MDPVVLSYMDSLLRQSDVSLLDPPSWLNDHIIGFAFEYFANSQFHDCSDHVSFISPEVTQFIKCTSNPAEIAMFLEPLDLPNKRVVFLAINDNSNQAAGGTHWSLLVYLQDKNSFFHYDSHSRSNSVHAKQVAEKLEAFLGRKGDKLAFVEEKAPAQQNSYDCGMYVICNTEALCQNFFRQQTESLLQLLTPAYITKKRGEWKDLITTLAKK
SENP8 block-2: inhibitors of human SENP8 protease; purified SENP8, Z-RLRGG-aminoluciferin cleavage, luminescence; inhibition, % at 10 µM; 330,000 tested, 1.2% active; Q96LD8; in the data active means inhibition above about 50%
UCH37 DUB inh: blocks the human deubiquitinase UCH37; Q9Y5K5; purified proteasome/UCH37, Ub-AMC cleavage fluorescence; 330,000 tested, 0.33% active; inhibition, % (no concentration beside the values);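 active means mean inhibition over replicate wells above about 20%, limit read from the data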
Target sequence (Q9Y5K5 whole entry, looked up): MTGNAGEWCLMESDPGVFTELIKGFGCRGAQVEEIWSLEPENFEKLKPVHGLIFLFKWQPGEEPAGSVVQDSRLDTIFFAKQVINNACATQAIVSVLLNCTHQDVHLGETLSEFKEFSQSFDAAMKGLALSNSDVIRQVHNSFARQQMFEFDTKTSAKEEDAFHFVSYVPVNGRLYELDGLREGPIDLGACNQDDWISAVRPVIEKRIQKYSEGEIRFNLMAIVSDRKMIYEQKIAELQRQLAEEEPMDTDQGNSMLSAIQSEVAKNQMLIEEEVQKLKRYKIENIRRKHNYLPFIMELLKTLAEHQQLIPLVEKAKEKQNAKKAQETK
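Test system – human UCH37 enzyme supplied as purified proteasome complex · Incubation – 30 min preincubation with enzyme, 25 min cleavage at room temperature · Detection – AMC fluorescence from Ub-AMC cleavage, excitation 355 nm, emission 460 nm · Benchmarks – no-proteasome wells (full inhibition) and compound-free wells (no inhibition)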
SENP8 confirm: confirmation of human SENP8 protease inhibitors | shares compounds with SENP7 block | Recombinant SENP8, Z-RLRGG-aminoluciferin luminescence, 60 min | inhibition, % at 12.5 µM | 6,200 tested, 40% active;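 active means mean inhibition across replicates above about 50%, limit read from the data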
SENP6 confirm: confirmation of human SENP6 protease inhibitors; 6,200 tested, 58% active; shares compounds with SENP7 block; inhibition, % at 12.5 µM; AID 488915; recombinant SENP6, Z-RLRGG-aminoluciferin luminescence
SENP7 conf: human SENP7 inhibition, confirmed. shares compounds with SENP7 block. recombinant SENP7, Z-RLRGG-aminoluciferin luminescence, 40 min. inhibition, % at 12.5 µM. 6,200 tested, 69% active. AID 488917
Casp3 select: inhibits human caspase-3 in SENP selectivity test. shares compounds with SENP7 block. purified caspase-3, Z-DEVD-aminoluciferin luminescence, 60 min. inhibition, % at 12.5 µM. 6,200 tested, 60% active;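 active means mean inhibition above about 50%, limit read from the data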
Target sequence (P42574 28-227 limits assumed): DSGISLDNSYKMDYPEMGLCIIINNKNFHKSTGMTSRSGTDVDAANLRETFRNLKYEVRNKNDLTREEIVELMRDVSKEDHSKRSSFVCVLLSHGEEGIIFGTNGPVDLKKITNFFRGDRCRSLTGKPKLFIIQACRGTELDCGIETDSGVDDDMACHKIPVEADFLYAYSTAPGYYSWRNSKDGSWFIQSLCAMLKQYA
SENP luc ctr: counter-screen for SENP inhibitors: luminescence interference; shares compounds with SENP7 block; Pre-incubated SENP8/Z-RLRGG-aminoluciferin, luciferase luminescence interference; inhibition, % at 12.5 µM; 6,200 tested, 39% active;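 active means mean inhibition above about 50% when retested at one dose, limit read from the data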
Of the large screens only hits and unclear results are named; the others gave an inactive call (follow-up assays come after a bar, where shown). The list is not random: actives were taken first. Their share in the collection is about 2.6%.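 How the source made its calls, unless noted: active means mean inhibition above about 50% in the one-dose retest (limit read from the data); inactive means the rest.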

CCCCOc1ccc(CNC(=S)NN=Cc2ccc(OC)c(OC)c2)cc1	none (no result: SENP1 FRET inh, SENP7 block, SENP6 block, SENP8 block-1, SENP8 block-2)
O=C(Cc1coc2ccc3ccccc3c12)N1CCc2ccccc21	none
CC(=O)NN=Cc1c(C)[nH]n(-c2ccccc2)c1=O	none (no result: SENP1 FRET inh, SENP7 block, SENP6 block, SENP8 block-1, SENP8 block-2)
NC(=S)Nc1cccc2cc3ccccc3cc12	SENP6 block 61 | SENP8 confirm 51 | SENP6 confirm 60 | SENP7 conf 74 | Casp3 select inactive | SENP luc ctr 61
Cc1ccc(NCC(=O)NN=Cc2cccc(Oc3ccccc3)c2)cc1	none (no result: SENP1 FRET inh, SENP7 block, SENP6 block, SENP8 block-1, SENP8 block-2)
COc1cc(C(c2c(C)[nH][nH]c2=O)c2c(C)[nH][nH]c2=O)ccc1OCc1ccc([N+](=O)[O-])cc1	none
O=C1CCCCC1Sc1nnc(-c2ccc3c(c2)OCO3)o1 (centres undefined)	SENP7 block 73, SENP6 block 80, SENP8 block-2 68 | SENP8 confirm 72 | SENP6 confirm 72 | SENP7 conf 93 | Casp3 select 89 | SENP luc ctr 77
O=C(NN=Cc1ccccn1)c1cc(-c2cccc3ccccc23)n[nH]1	none (no result: SENP1 FRET inh, SENP7 block, SENP6 block, SENP8 block-1, SENP8 block-2)
COc1cc(C(C)=NNC(=O)c2nnn(-c3nonc3N)c2-c2cccs2)ccc1O	none (no result: SENP1 FRET inh, SENP7 block, SENP6 block, SENP8 block-1, SENP8 block-2)
NS(=O)(=O)c1ccc(NN=C2CCCCC2C2CCCCC2)c([N+](=O)[O-])c1 (centres undefined)	none (no result: SENP1 FRET inh, SENP7 block, SENP6 block, SENP8 block-1, SENP8 block-2)
Cc1ccc2nc(NC(=O)c3ccc(Br)o3)sc2c1	SENP7 block 87, SENP6 block 73, SENP8 block-2 60 | SENP8 confirm inactive | SENP6 confirm inactive | SENP7 conf inactive | Casp3 select inactive | SENP luc ctr inactive
Cc1nnc(SC/C=C/c2ccccc2)n(N)c1=O	none
COc1cc(/C=C/[N+](=O)[O-])ccc1OCc1cccc(C(=O)O)c1	SENP6 block 51 (no result: SENP1 FRET inh, SENP8 block-1) | SENP8 confirm 57 | SENP6 confirm inactive | SENP7 conf inactive | Casp3 select inactive | SENP luc ctr 64
Cc1ccc(C(=O)Nc2ccc3c(c2)OCO3)o1	SENP6 block 50.5 | SENP8 confirm inactive | SENP6 confirm inactive | SENP7 conf 66.6 | Casp3 select 77.0 | SENP luc ctr 52.3
COc1ccc(Br)cc1C=NNC(=O)CNC(=O)/C=C/c1ccccc1OC	none (no result: SENP1 FRET inh, SENP7 block, SENP6 block, SENP8 block-1, SENP8 block-2)
Nc1ccc2c(c1)C(=O)c1ccccc1C2=O	SENP6 block 53 | SENP8 confirm 55 | SENP6 confirm 50 | SENP7 conf 80 | Casp3 select 54 | SENP luc ctr inactive
FC(F)(F)Oc1ccc(Nc2nc3ccccc3o2)cc1	none
Cc1ccc(S(=O)(=O)N(CC(=O)NN=Cc2ccc(F)cc2)c2cccc3cccnc23)cc1	none (no result: SENP1 FRET inh, SENP7 block, SENP6 block, SENP8 block-1, SENP8 block-2)
CCOC(=O)c1cn2nc(N3CCCCC3)ccc2n1	SENP7 block 71, SENP6 block 72, SENP8 block-2 68 | SENP8 confirm 72 | SENP6 confirm 72 | SENP7 conf 93 | Casp3 select 89 | SENP luc ctr 78
O=C(Nc1nc2ccsc2c(=O)s1)c1ccco1	SENP7 block 77, SENP6 block 72, SENP8 block-2 53 | SENP8 confirm 79 | SENP6 confirm 72 | SENP7 conf 94 | Casp3 select inactive | SENP luc ctr 77
Cc1ccc(C(=O)Nc2ccc3c(c2)OCCO3)cc1	SENP7 block 82.0, SENP6 block 73.5, SENP8 block-2 72.4 | SENP8 confirm inactive | SENP6 confirm 75.6 | SENP7 conf 93.7 | Casp3 select 87.1 | SENP luc ctr 79.0
O=C(O/N=C1/CCCc2occc21)c1ccccc1	SENP7 block 95, SENP6 block 89, SENP8 block-2 84 (no result: UCH37 DUB inh) | SENP8 confirm inactive | SENP6 confirm 84 | SENP7 conf 98 | Casp3 select 92 | SENP luc ctr 54
Cc1ccc2c(c1)N=C(c1ccc(F)cc1)CO2	SENP7 block 97, SENP6 block 98, SENP8 block-2 95 | SENP8 confirm inactive | SENP6 confirm 97 | SENP7 conf 102 | Casp3 select 91 | SENP luc ctr inactive
CCC(=O)Nc1ccc2oc(-c3cccc(C)c3)nc2c1	SENP7 block 98, SENP6 block 99, SENP8 block-2 94 | SENP8 confirm inactive | SENP6 confirm 98 | SENP7 conf 103 | Casp3 select 96 | SENP luc ctr 75
COc1cc(C=Nn2nnnc2N)ccc1OC(C)=O	none (no result: SENP1 FRET inh, SENP7 block, SENP6 block, SENP8 block-1, SENP8 block-2)
N#C/C(=C(/O)c1ccc(Br)s1)c1nc2ccccc2[nH]1	none
Cc1cccc(NC(=S)NNC(=O)c2csc3c2CCCC3)c1	SENP8 block-2 61.1 | SENP8 confirm inactive | SENP6 confirm inactive | SENP7 conf inactive | Casp3 select inactive | SENP luc ctr inactive
Cc1cc(N2CCOCC2)nc2ccc(NC(=S)N3CCCCC3C)cc12 (centres undefined)	SENP6 block 55 | SENP8 confirm inactive | SENP6 confirm inactive | SENP7 conf inactive | Casp3 select inactive | SENP luc ctr inactive
c1ccc(-c2nc(-c3ccccn3)nc(-c3ccccn3)n2)nc1	none
COc1ccc(C=NNS(=O)(=O)c2ccc(F)cc2)cc1COc1cc(F)ccc1[N+](=O)[O-]	none (no result: SENP1 FRET inh, SENP7 block, SENP6 block, SENP8 block-1, SENP8 block-2)
Cc1ccc(/C=C/c2nc3ccccc3c(=O)[nH]2)cc1	SENP7 block 98, SENP6 block 90, SENP8 block-2 86 | SENP8 confirm inactive | SENP6 confirm 55 | SENP7 conf inactive | Casp3 select inactive | SENP luc ctr inactive
O=C(Nc1ccc2c(c1)OCCO2)c1ccc(Br)cc1	SENP7 block 61.5, SENP6 block 70.9, SENP8 block-2 58.8 (no result: UCH37 DUB inh) | SENP8 confirm 70.9 | SENP6 confirm 69.6 | SENP7 conf 90.4 | Casp3 select 67.8 | SENP luc ctr inactive
O=[N+]([O-])c1cccc(-c2cnc3ccccc3n2)c1	none
COc1ccc(C2Nc3cccc4cccc(c34)N2)cc1	SENP6 block 64 | SENP8 confirm inactive | SENP6 confirm inactive | SENP7 conf inactive | Casp3 select inactive | SENP luc ctr inactive
CCOC(=O)c1c(C)[nH]c(N=Nc2cccc(C)c2)c1C	SENP6 block 62 | SENP8 confirm inactive | SENP6 confirm 63 | SENP7 conf 78 | Casp3 select inactive | SENP luc ctr inactive
